Assay results as given in BindingDB's records for doi:10.1016/j.bmc.2018.05.049 (2018).

molecular target: T1, Sodium- and chloride-dependent GABA transporter 2 (Mus musculus, UniProt P31649); assay: Inhibition of mouse GAT2 expressed in HEK293 cells assessed as decrease in [3H]GABA uptake preincubated for 25 mins followed by [3H]GABA addition measured after 10 mins by liquid scintillation counting analysis
T1 sequence (P31649 whole entry): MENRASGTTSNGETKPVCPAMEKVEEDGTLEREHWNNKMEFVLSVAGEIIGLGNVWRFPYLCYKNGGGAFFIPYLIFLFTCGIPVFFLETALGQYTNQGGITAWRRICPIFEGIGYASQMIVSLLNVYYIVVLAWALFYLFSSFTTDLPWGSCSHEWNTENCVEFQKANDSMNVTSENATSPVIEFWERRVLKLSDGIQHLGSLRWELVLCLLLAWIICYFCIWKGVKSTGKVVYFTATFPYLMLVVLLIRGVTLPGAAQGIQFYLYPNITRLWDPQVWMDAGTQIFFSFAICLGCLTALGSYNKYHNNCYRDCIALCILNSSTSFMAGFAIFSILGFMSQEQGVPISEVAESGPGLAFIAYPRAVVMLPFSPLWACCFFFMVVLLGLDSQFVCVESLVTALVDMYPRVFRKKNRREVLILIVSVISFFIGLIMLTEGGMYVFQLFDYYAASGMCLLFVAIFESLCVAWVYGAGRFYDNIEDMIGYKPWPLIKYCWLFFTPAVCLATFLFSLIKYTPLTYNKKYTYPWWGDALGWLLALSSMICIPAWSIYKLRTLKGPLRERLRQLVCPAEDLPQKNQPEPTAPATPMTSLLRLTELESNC
In short: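 [³H]GABA uptake assay in HEK cells expressing the mGAT subtype named in the line, run in triplicate. Potencies are given as pIC₅₀ ± SEM. No SEM is given where only one triplicate measurement was made. Where 100 µM test compound left uptake at or above 50% (pIC₅₀ ≤ 4.00), the percent remaining [³H]GABA uptake at 100 µM is reported instead.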

Q: For COc1ccc(C(C#CCCN2CCCC(C(=O)O)C2)(c2ccc(OC)cc2)c2ccc(OC)cc2)cc1 (centres undefined), which IC50 is on record?
A: 35.5 µM

Q: Which IC50 does the source give for COc1ccc(C(OCCN2CCCC(C(=O)O)C2)(c2ccc(OC)cc2C)c2ccc(OC)cc2C)cc1 (centres undefined) here?
A: 32.4 µM

Q: Which IC50 does the source give for COc1ccc(C(CC#CCN2CCCC(C(=O)O)C2)(c2ccc(OC)cc2)c2ccc(OC)cc2)cc1 (centres undefined) here?
A: 33.9 µM

Q: Which IC50 does the source give for COc1ccc(C(C#CCN2CCCC(C(=O)O)C2)(c2ccc(OC)cc2)c2ccc3c(c2)OCO3)cc1 (centres undefined) here?
A: 41.7 µM
